XiGFP reactiv: X-chromosome reactivation activator; XiGFP mouse fibroblasts, % GFP-positive cells imaging, 3 d; cells co-treated with 5-aza-dC sensitizer; scaled so ellipticine positive control = 100%; activation, % at 7.58 µM; 0.055% of 360,000 active;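 active = mean normalized replicate activation at least 10% and every replicate at or above 10%; inconclusive = only one of the two criteria met; inactive = mean below 10% and not all replicates reach 10%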
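Assay system – SV40-immortalized XiGFP fibroblast cells, line 68-5-11 · Buffer or medium – DMEM supplemented with 5-aza-dC as sensitizing agent · Dosing – one concentration, pinned · Benchmarks – positive control ellipticine, 6 µM final · Times – 3 days compound exposure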
dFosB act-1: activators of mouse delta FosB homodimer. P13346. purified delta FosB, TAMRA-CDK5 oligo fluorescence polarization; percent of positive-control signal above neutral wells. activation, % at 25 µM. 0.99% of 340,000 active;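 active = mean activation above about 17%, with every replicate also reaching it, limit read from the data, passing the limit was not always enough; inconclusive = only one of the two conditions met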
PvdQ inh: P. aeruginosa PvdQ acylase inhibition; 0.063% of 340,000 active; purified PvdQ acylase, fluorescence plate reader; inhibition, % at 10 µM; in the data active = inhibition above about 30%, passing the limit was not always enough; inconclusive = no clear call, values can overlap the other calls
rRNA inh HTS: selective bacterial rRNA inhibition in E. coli. E. coli WT GFP vs humanized-ribosome RFP mutants, fluorescence, 24 h; hits give low values; DMSO median 0, no signal -100. GFP signal change (wild-type ribosome), % (no concentration beside the values). 1.6% of 350,000 active;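 active = significant combined selectivity score with lowered wild-type GFP, culture density cut under 30%, mutant RFP and density less affected; inactive = any of these conditions unmet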
SR-BI DiI inh: mouse SR-BI HDL lipid transfer inhibition. 0.96% of 320,000 active. inhibition, % at 12.5 µM. ldlA[mSR-BI] CHO cells, DiI-HDL uptake fluorescence, 3 h. Q61009;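 active = mean replicate inhibition of at least 70% and a set share of replicates each scoring 70 or more; inconclusive = meets just one of the two criteria; inactive = fails both criteria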
Target sequence (Q61009 whole entry, looked up): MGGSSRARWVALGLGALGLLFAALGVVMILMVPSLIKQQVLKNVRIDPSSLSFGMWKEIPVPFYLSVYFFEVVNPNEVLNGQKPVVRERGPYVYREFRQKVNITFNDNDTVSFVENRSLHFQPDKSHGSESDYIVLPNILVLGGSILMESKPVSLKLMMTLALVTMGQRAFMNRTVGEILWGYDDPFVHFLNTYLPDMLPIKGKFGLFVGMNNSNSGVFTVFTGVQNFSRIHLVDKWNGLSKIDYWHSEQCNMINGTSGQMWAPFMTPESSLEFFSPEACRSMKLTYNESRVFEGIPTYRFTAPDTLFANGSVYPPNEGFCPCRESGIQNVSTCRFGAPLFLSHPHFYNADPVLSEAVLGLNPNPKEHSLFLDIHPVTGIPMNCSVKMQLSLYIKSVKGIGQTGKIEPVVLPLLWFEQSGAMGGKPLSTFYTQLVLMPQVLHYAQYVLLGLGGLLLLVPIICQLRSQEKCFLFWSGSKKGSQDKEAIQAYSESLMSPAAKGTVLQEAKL
SR-BI DiI-HDL act: enhances SR-BI lipid uptake from DiI-HDL | CHO ldlA[mSR-BI] cells, DiI-HDL uptake fluorescence, 3 h; 100 = double the neutral-control signal | activation, % at 12.5 µM | 0.096% of 320,000 active | AID 504775;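 active = mean replicate activation of at least 60% and every replicate at or above 60%; inconclusive = mean or all-replicate condition met, but not both; inactive = mean below 60% and not all replicates reaching 60%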
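Test system: SR-BI-overexpressing, LDLR-lacking CHO cells; Also added: labelled HDL, 10 µg/mL; Measured by: bottom-read cell fluorescence after medium removal, ex 550/em 595 nm; Timing: 3 h uptake period with compound, 37 °C; Buffer or medium: F12, 0.5% BSA, 25 mM HEPES; Doses: single compound concentration, delivered by pin transfer.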
dFosB act-2: delta FosB (mouse) homodimer activation; shares compounds with dFosB act-1; purified delta FosB, TAMRA-CDK5 oligo fluorescence polarization; normalised: neutral wells 0, positive control 100; activation, % at 24.9 µM; 2,400 tested, under 10 active; AID 588690;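 active = highest replicate activation at or above 34% and every replicate reaching that threshold; inconclusive = meets only one of the two criteria; inactive = meets neither criterion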;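 note: higher polarization means more probe DNA bound by delta FosB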
A number is an active result; 0 = inactive; ? = inconclusive; - = no result shown. Hits are enriched below; roughly 2.6% of the tested compounds scored in any of these assays.

SMILES	XiGFP reactiv	dFosB act-1	PvdQ inh	rRNA inh HTS	SR-BI DiI inh	SR-BI DiI-HDL act	dFosB act-2
COc1ccc(-c2cc(C)no2)cc1S(=O)(=O)N1CCOc2ccc(C)cc21	0	44.1	0	0	0	0	0
O=C(NNc1c2ccccc2nc2ccccc12)C12CC3CC(CC(C3)C1)C2	0	0	0	0	0	0	-
O=C(c1ccc(Cl)cc1)N1CCN(c2ccc(F)cc2)CC1	-	0	0	-	0	0	-
COc1ccc(-n2c(=S)[nH]c3cc(C(=O)Nc4cc(C(N)=O)ccc4OC)ccc3c2=O)c(OC)c1	0	31.5	0	0	-	-	0
Cc1ccsc1C(=O)N1CCC(N2CCC(C(=O)NCC3CCCO3)CC2)CC1 (stereo not given)	0	35	0	0	0	0	0
O=C(NC1CCCC1)N1CCCCN2[C@H](CO)[C@@H](c3ccc(-c4cccnc4)cc3)[C@H]2C1	0	-	-	0	-	-	-
CCOC(=O)c1cc(-c2ccccc2)sc1NC(=O)COC(=O)c1ccc(Cl)c(S(N)(=O)=O)c1	-	0	0	-	0	0	-
CCn1cc(SCC(=O)NC2CCCC2)c2ccccc21	0	0	0	0	0	0	-
O=C(Nc1cnccn1)Nc1ccc(Cl)cc1Cl	0	33.7	0	-	0	0	0
Cc1ccc(-c2cc(C(=O)O)c3ccccc3n2)s1	0	0	0	0	0	0	-
Nc1cccnc1Oc1ccccc1F	0	0	0	0	0	?	-
CCOc1ccc2nc(NC3=NC(C)(C)C=C(C)N3)nc(C)c2c1	-	23.5	0	-	0	0	0
O=C(Nc1nc2c(s1)CN(Cc1ccccc1)CC2)C1CCCC1	0	24	0	0	0	0	0
NC(N)=NS(=O)(=O)c1ccc(N/C=C/C(=O)c2ccc(Cl)c(Cl)c2)cc1	0	45.5	0	0	0	0	0
Nc1nc(Nc2ccccc2)nc(NCc2ccco2)c1[N+](=O)[O-]	-	26.6	0	-	0	0	0
O=C(Nc1ccc(-c2cc3ccccc3oc2=O)c(Cl)c1)c1cccnc1	-	84	0	0	0	0	0
COc1cc(Cl)ccc1OCc1cc(C(=O)N2CCCCCCC2)no1	0	0	0	0	0	0	-
CCN(CC)S(=O)(=O)c1cc(C(=O)OCC(=O)c2ccc3c(c2)NC(=O)CO3)ccc1F	-	20.3	0	-	0	0	0
O=C(Nc1cccnc1)c1cccc(-c2cc3ccccc3oc2=O)c1	0	46	0	0	0	0	0
NS(=O)(=O)c1ccc(NC(=O)/C=C/c2cn(-c3ccccc3)nc2-c2cccc(Cl)c2)cc1	0	141.6	0	0	0	0	0
CN1/C(=C/C=C(C#N)C#N)C=Cc2ccccc21	0	29	0	0	-	-	0
Oc1ccccc1CNc1ccc(Br)cn1	-	0	0	-	0	0	-
COc1ccccc1CNC(=O)CSc1ccc(-c2ccncc2)nn1	0	0	0	0	-	-	-
Cc1ccc(C)c(C(=O)COC(=O)c2nn(C)c(=O)c3ccccc23)c1	0	0	0	0	0	0	-
COc1ccc(Cl)cc1NC(=O)CN(C)C(=O)c1ccc2c(c1)OCCO2	0	0	0	0	0	0	-
SMILES	XiGFP reactiv	dFosB act-1	PvdQ inh	rRNA inh HTS	SR-BI DiI inh	SR-BI DiI-HDL act	dFosB act-2
Cc1cc(C)c(NC(=O)COC(=O)C2=COCCO2)c(C)c1	0	-	-	0	-	-	-
CNc1c(NS(=O)(=O)c2ccc(OC)c(Cl)c2)c(=O)oc2ccccc12	0	64.5	0	0	0	0	0
CCn1cc(Br)c(C(=O)Nc2sc3c(c2C(N)=O)CCCC3)n1	-	76.0	0	-	0	0	0
COc1cc(C2NCC(c3ccc(Cl)cc3Cl)c3c2[nH]c2ccccc32)cc(OC)c1OC (stereo not given)	0	?	0	0	0	0	-
O=C(O)c1cccc(NCc2cccnc2)c1	-	0	0	-	0	0	-
Cc1cc2oc(=O)cc(CN3CCCC3)c2cc1C	0	-	-	0	-	-	-
NS(=O)(=O)c1ccc(NC(=O)c2cc(-c3cc(Cl)ccc3O)n[nH]2)cc1	0	37.9	0	0	0	0	0
O=C(C[C@H]1C=C[C@H](NC(=O)C2CCC2)[C@H](CO)O1)NC1CCCCC1	0	-	-	0	-	-	-
C=CCNC(=O)c1ccc(Cn2c(=S)[nH]c3cc4c(cc3c2=O)OCO4)cc1	-	34.1	0	-	0	0	0
CS(=O)(=O)N(CC(=O)Nc1c(F)cccc1F)c1ccc(C23CC4CC(CC(C4)C2)C3)cc1	-	53.5	0	-	0	0	0
Cc1c(C(=O)Nc2cccc([N+](=O)[O-])c2)csc1-c1ccccc1	-	58	0	-	89	0	0
COCC(=O)Nc1ccc2c(c1)C(=O)N(C)C[C@H](OC)[C@@H](C)CN(C(=O)c1ccccc1)[C@H](C)CO2	0	-	-	0	-	-	-
CCOc1ccccc1CN1CCC(O)CC1	-	0	0	0	0	0	-
COc1ccc(CC(=O)N2CCN(c3cccc(C)c3C)CC2)cc1	0	0	0	0	0	0	-
COCc1nnc(NC(=O)CCN2C(=O)c3ccccc3C2=O)s1	-	0	0	-	0	0	-
CCN(CC)C(=O)c1ccc2c(=O)n(Cc3ccc4c(c3)OCO4)c(=S)[nH]c2c1	0	0	0	0	0	0	-
C[C@@H]1CN([C@@H](C)CO)C(=O)c2cc(-c3cncnc3)cnc2O[C@@H]1CN(C)C(=O)c1cccc(F)c1	0	-	-	0	-	-	-
CCCCc1ccc(NC(=O)N2CCN(c3cc(C)nc4ccccc34)CC2)c(C)c1	-	37.4	0	-	0	0	0
CC(C)C[C@@H](CN1CCCC1CN1C(=S)NC[C@@H]1Cc1ccc(O)cc1)N1C[C@H](Cc2ccc(O)cc2)N(CC2CCCCC2)C1=S (stereo not given in full)	0	36.5	0	0	0	76.1	0
O=C(Nc1ccc(-c2nc3ccc(NC(=O)c4cccs4)cc3[nH]2)cc1)c1cccs1	-	46.7	0	-	0	0	0
COc1cc2c(cc1OC)C(C)N(C(=S)Nc1ccccc1)CC2 (stereo not given)	0	0	0	-	0	0	-
CCN(CC)C(=O)[C@H]1C[C@H](CC(=O)NCCc2ccccn2)C(=O)N2CCc3c([nH]c4cc(CCC(=O)N(C)C)ccc34)[C@]12C	0	0	0	0	0	0	-
O=C(CSCC(=O)Nc1cccc2ccccc12)Nc1cccc2ccccc12	0	49.3	0	0	-	-	0
O=C1COc2ccc(C(=O)COC(=O)c3sc4ccccc4c3Cl)cc2N1	0	93.8	0	0	0	0	0
CC1=CC(=O)c2ccccc2C1=O	0	0	0	0	0	0	-

Screening results: PubChem, Broad Institute
